Screens as filed in PubChem.
Sampled rows, rich in hits. Any-hit rate of the full collection: about 4.6%.
CHO parental Ca: counter-screen for OX1R antagonists: effect in parental CHO cells; parental CHO-K1, ATP-induced calcium, Fluo-8 fluorescence; inhibition, % at 5.6 µM; 0.63% of 330,000 active; AID 463079;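 active = inhibition above that plate's mean sample inhibition plus 3 SD, cut at about 26% in these data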;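 note: 0% = ATP-challenged DMSO wells and 100% = DMSO wells without ATP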
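Assay system: parental CHO cells; Read-out basis: percent inhibition of ATP-evoked calcium rise, normalized to controls; Benchmarks: ATP and no-ATP DMSO wells; Compound dosing: single nominal dose of 5.6 µM per compound; Signal: Fluo-8 calcium dye fluorescence; Also added: ATP as calcium-mobilizing challenge; Repeats: singlicate.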
OX1R antag-1: blocks the human orexin 1 receptor | O43613 | AID 434989 | 0.43% of 330,000 active | inhibition, % at 5 µM | CHO/OX1R cells, Fluo-8 calcium fluorescence, orexin A;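 active = inhibition above its plate's threshold, mean inhibition of all tested compounds on the plate plus 3 SD, cut at about 37% in these data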;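 note: 0% = orexin A challenge wells and 100% = SB-334867-A antagonist wells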
Target sequence (O43613 whole entry, looked up): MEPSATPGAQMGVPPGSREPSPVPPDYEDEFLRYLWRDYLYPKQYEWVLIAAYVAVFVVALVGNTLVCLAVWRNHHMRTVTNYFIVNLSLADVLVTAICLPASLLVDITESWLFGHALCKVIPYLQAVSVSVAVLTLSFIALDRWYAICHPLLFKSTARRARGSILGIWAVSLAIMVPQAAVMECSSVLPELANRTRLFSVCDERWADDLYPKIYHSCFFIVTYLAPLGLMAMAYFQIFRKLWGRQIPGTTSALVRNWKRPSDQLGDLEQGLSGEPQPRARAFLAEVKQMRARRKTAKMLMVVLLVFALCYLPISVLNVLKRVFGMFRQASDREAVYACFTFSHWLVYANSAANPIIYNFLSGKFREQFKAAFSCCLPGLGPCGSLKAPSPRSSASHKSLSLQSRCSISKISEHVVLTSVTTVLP
GPR7 antagonist: antagonists of human GPR7 (neuropeptides B/W receptor 1) | P48145 | GPR7-expressing cells, fluorescence antagonist assay | inhibition, % at 4.4 µM | 1.1% of 290,000 active | AID 1861; in the data active = inhibition above about 16%, passing the limit was not always enough;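 note: cells stimulated with the agonist NPW; 0% = agonist with vehicle and 100% = vehicle without agonist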
TAAR1 antagonist: human TAAR1 antagonism. 1.5% of 360,000 active. Q96RJ0. CHO RD-HGA16 TAAR1, Fluo-8 calcium fluorescence, antagonist. inhibition, % at 3 µM;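 active = inhibition above a per-plate cutoff, the mean inhibition of test compounds on that plate plus 3 SD, cut at about 49% in these data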;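 note: 0% = DMSO plus EC80 beta-PEA response and 100% = DMSO alone without agonist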
Target sequence (Q96RJ0 whole entry, looked up): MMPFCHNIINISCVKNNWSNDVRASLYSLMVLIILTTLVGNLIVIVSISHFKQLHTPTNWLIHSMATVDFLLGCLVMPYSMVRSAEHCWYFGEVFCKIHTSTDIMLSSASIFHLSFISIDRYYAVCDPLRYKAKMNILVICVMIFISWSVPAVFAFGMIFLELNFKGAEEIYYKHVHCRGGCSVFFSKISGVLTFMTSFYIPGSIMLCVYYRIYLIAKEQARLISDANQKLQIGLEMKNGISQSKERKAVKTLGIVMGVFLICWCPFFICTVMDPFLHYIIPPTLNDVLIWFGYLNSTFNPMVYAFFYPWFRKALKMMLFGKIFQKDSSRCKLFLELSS
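Material: CHO RD-HGA16 cells bearing hTAAR1; compound dosing: one-point dosing, 3 µM nominal final; schedule: dye loading 75 min at 37 °C, then 30 min room temperature; measured by: calcium fluorescence with Fluo-8; control set: vehicle and agonist controls; replication: n of 1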
OX1R antag-2: antagonists of human orexin 1 receptor (OX1R); O43613; OX1R-expressing cells, FRET antagonist read-out; inhibition, % at 6.6 µM; 1.8% of 330,000 active; AID 485270; in the data active = inhibition mostly above about 38%, no sharp cut-off; inactive = mostly below about 40%;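 note: 0% = agonist challenge alone and 100% = reference antagonist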
TAAR1 ag: human TAAR1 agonism; activation, % at 3 µM; CHO RD-HGA16 TAAR1, Fluo-8 calcium fluorescence; vehicle wells 0%, saturating PEA agonist 100%; Q96RJ0; 0.99% of 360,000 active;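 active = activation above the mean activation of all test compounds in the run plus 3 SD, cut at about 38% in these data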
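Assay system – CHO-derived RD-HGA16 cells with stable Gα16 and human TAAR1 · Compound dosing – one-point dosing at 3 µM (nominal) · Incubation – 17-24 h seeding, 75 min 37 °C dye, 30 min RT · Measured by – kinetic Fluo-8 calcium fluorescence · Control set – DMSO vehicle as 0%, PEA at EC100 as 100% · Repeats – single well for each compound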
TAAR1 nonsel count: counter-screen for TAAR1 antagonists: nonselective antagonists | AID 651780 | shares compounds with TAAR1 antagonist | 77% of 2,400 active | counterscreen cell line, calcium fluorescence, antagonist mode | inhibition, % at 3 µM; in the data active = inhibition above about 22%;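 note: CHO-Ga16 host cells stimulated with ATP at an EC80 level; 0% = agonist EC80 plus vehicle and 100% = vehicle without agonist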
TAAR1 ant conf: human TAAR1 antagonism, confirmed | 40% of 2,400 active | shares compounds with TAAR1 antagonist | TAAR1-expressing cells, fluorescence antagonist read-out | inhibition, % at 3 µM; in the data active = inhibition above about 49%;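 note: CHO-Ga16 host cells challenged with agonist PEA near its EC80; 0% = agonist at EC80 plus vehicle and 100% = vehicle with no agonist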
Ga16 ag counter: nonselective Ga16 agonist in TAAR1 antagonist counter-screen; shares compounds with TAAR1 antagonist; Ga16-expressing cells, calcium fluorescence, agonist counterscreen; activation, % at 3 µM; 18% of 2,400 active; in the data active = activation above about 12%;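 note: 0% = vehicle wells and 100% = saturating stimulus response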
TAAR1 ag count: activates human TAAR1 in antagonist counter-screen; shares compounds with TAAR1 antagonist; hTAAR1 cell line, fluorescence activation, agonist mode; activation, % at 3 µM; 2% of 2,400 active; AID 651955; in the data active = activation above about 37%;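 note: CHO cells stably expressing TAAR1 with calcium dye readout; 0% = DMSO vehicle and 100% = full agonist response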
The depositor's hits bear a star.

What do the screens show for `COc1ccc(C(=O)CSc2nnc(CNC(=O)c3ccccc3)n2C)cc1`?
CHO parental Ca: -3.9; OX1R antag-1: 1.3; GPR7 antagonist: -11.3; TAAR1 antagonist: -21.9; OX1R antag-2: 3.2; TAAR1 ag: -0.3

How did COc1cccc(OC)c1C(=O)Oc1ccc2c(c1)O/C(=C\c1ccncc1)C2=O do in these assays?
CHO parental Ca: -19.5; OX1R antag-1: -12.2; GPR7 antagonist: -5.8; TAAR1 antagonist: 53.0*; OX1R antag-2: 12.2; TAAR1 ag: 7.8; TAAR1 nonsel count: 41.5*; TAAR1 ant conf: 55.8*; Ga16 ag counter: 6.1; TAAR1 ag count: 1.8

What do the screens show for `CCC(=O)c1ccc(OCC(=O)Nc2nc(-c3cccnc3)cs2)cc1`?
CHO parental Ca: 0.3; OX1R antag-1: -14.1; TAAR1 antagonist: 74.0*; OX1R antag-2: 21.8; TAAR1 ag: 19.4; TAAR1 nonsel count: 37.4*; TAAR1 ant conf: 55.3*; Ga16 ag counter: 9.3; TAAR1 ag count: 10.2

What do the screens show for `O=C(OCC1COC(c2ccccc2)(c2ccccc2)O1)c1ccccc1` (centres undefined)?
TAAR1 antagonist: 45.6; TAAR1 ag: 3.3

What do the screens show for `N#C/C(=C\c1ccc([N+](=O)[O-])o1)c1nc2ccccc2[nH]1`?
CHO parental Ca: 7.1; OX1R antag-1: 3.6; GPR7 antagonist: 4.7; TAAR1 antagonist: 66.5*; OX1R antag-2: 14.5; TAAR1 ag: 17.2; TAAR1 nonsel count: 49.1*; TAAR1 ant conf: 61.2*; Ga16 ag counter: 19.9*; TAAR1 ag count: 24.7

What do the screens show for `COc1ccccc1-c1cc(C(=O)N2CCN(S(=O)(=O)c3ccc(C)cc3)CC2)[nH]n1`?
CHO parental Ca: -9.4; OX1R antag-1: -15.9; GPR7 antagonist: -12.4; TAAR1 antagonist: 74.3*; OX1R antag-2: 8.3; TAAR1 ag: 11.0; TAAR1 nonsel count: 31.3*; TAAR1 ant conf: 44.2; Ga16 ag counter: 9.0; TAAR1 ag count: 7.4

How did C=CCNCCOCCOc1ccc(Cl)cc1C(C)(C)C do in these assays?
CHO parental Ca: -6.3; OX1R antag-1: -16.4; GPR7 antagonist: 4.9; TAAR1 antagonist: 2.1; OX1R antag-2: 7.7; TAAR1 ag: 10.6

Results for NC(=S)N=Nc1c(O)n(C2OC(=O)c3ccccc32)c2ccccc12 (centres undefined) ?
CHO parental Ca: -6.0; OX1R antag-1: -5.8; GPR7 antagonist: -9.0; TAAR1 antagonist: 9.5; OX1R antag-2: 62.5; TAAR1 ag: 2.0

How did Cc1ccc(-c2nn(-c3ccc(F)cc3)cc2C(=O)NC2CCC(O)CC2)cc1 (centres undefined) do in these assays?
CHO parental Ca: 5.4; OX1R antag-1: -12.1; TAAR1 antagonist: -16.0; OX1R antag-2: -3.2; TAAR1 ag: 2.1

How did CCN(CC)S(=O)(=O)c1ccc(C(C)NCC(=O)Nc2ccccc2C(=O)NC2CC2)cc1 (centres undefined) do in these assays?
TAAR1 antagonist: 58.5*; TAAR1 ag: 11.2; TAAR1 nonsel count: 32.8*; TAAR1 ant conf: 51.6*; Ga16 ag counter: 9.1; TAAR1 ag count: 8.9

What do the screens show for `O=C(Nc1ccc(N2CCOCC2)c(S(=O)(=O)Nc2ccccc2Cl)c1)c1ccc(F)cc1`?
CHO parental Ca: 3.8; OX1R antag-1: 22.7; TAAR1 antagonist: 70.1*; OX1R antag-2: 12.7; TAAR1 ag: 8.7; TAAR1 nonsel count: 35.9*; TAAR1 ant conf: 53.1*; Ga16 ag counter: 13.2*; TAAR1 ag count: 14.0

How did COc1cc(C)cc(OC)c1OCC(=O)Nc1cc(C)on1 do in these assays?
CHO parental Ca: -17.2; OX1R antag-1: -22.9; TAAR1 antagonist: 88.2*; OX1R antag-2: 2.4; TAAR1 ag: -2.4; TAAR1 nonsel count: 5.7; TAAR1 ant conf: 2.1; Ga16 ag counter: 2.4; TAAR1 ag count: 2.6

What do the screens show for `COc1ccc2c(C(=O)NCc3ccc4c(c3)OCO4)c(-c3ccc(S(C)(=O)=O)cc3)sc2c1`?
CHO parental Ca: -2.1; OX1R antag-1: 1.4; TAAR1 antagonist: 63.6*; OX1R antag-2: 4.6; TAAR1 ag: 21.0; TAAR1 nonsel count: 36.0*; TAAR1 ant conf: 54.7*; Ga16 ag counter: 7.8; TAAR1 ag count: 12.2

How did COc1ccc(OCCN2CCN(S(=O)(=O)c3ccccc3C(F)(F)F)CC2)cc1 do in these assays?
CHO parental Ca: -1.6; OX1R antag-1: -9.1; TAAR1 antagonist: 16.0; OX1R antag-2: 7.5; TAAR1 ag: 0.9

What do the screens show for `Cc1nc(SCC(=O)NC2CCS(=O)(=O)C2)c2c3c(sc2n1)CCCC3` (centres undefined)?
TAAR1 antagonist: 12.4; TAAR1 ag: -0.7

How did COc1ccc(/C=N/Nc2cc(C)nc3ccccc23)cc1 do in these assays?
CHO parental Ca: -3.6; OX1R antag-1: -17.3; GPR7 antagonist: 7.0; TAAR1 antagonist: -25.3; OX1R antag-2: 10.5; TAAR1 ag: 15.3

What do the screens show for `O=C1c2cccc3c2C2(O)c4c1cccc4C(=O)c1cccc(c12)C3=O`?
TAAR1 antagonist: 71.0*; TAAR1 ag: 15.3; TAAR1 nonsel count: 32.8*; TAAR1 ant conf: 50.9*; Ga16 ag counter: 10.2; TAAR1 ag count: 11.3

What do the screens show for `COc1ccc(C(=O)Nc2cccc(NC(=O)c3ccc(OC)c(OC)c3)n2)cc1OC`?
CHO parental Ca: -4.5; OX1R antag-1: -13.6; GPR7 antagonist: -1.7; TAAR1 antagonist: 62.1*; OX1R antag-2: 13.8; TAAR1 ag: 25.2; TAAR1 nonsel count: 35.3*; TAAR1 ant conf: 54.8*; Ga16 ag counter: 10.5; TAAR1 ag count: 7.4

Results for Cc1nn(C)cc1C(C(=O)NC1CCCCC1)N(C(=O)Cc1cccs1)c1ccc(Cl)cc1 (centres undefined) ?
CHO parental Ca: -13.6; OX1R antag-1: -19.8; GPR7 antagonist: -12.1; TAAR1 antagonist: 61.1*; OX1R antag-2: 14.1; TAAR1 ag: 29.3; TAAR1 nonsel count: 29.7*; TAAR1 ant conf: 53.5*; Ga16 ag counter: 13.3*; TAAR1 ag count: 23.3
